1 molecule from ChEMBL document CHEMBL2311485, “Chemical and microbial semi-synthesis of tetrahydroprotoberberines as inhibitors on tissue factor procoagulant activity” (Bioorg Med Chem, 2013) can be followed below.

The experiment concerns the target Tissue factor (Homo sapiens, UniProt P13726). Description: Inhibition of tissue factor procoagulant activity in LPS-stimulated human THP1 cells preincubated for 1 hr before LPS addition measured after 5 hrs. In kind it is cell-based, THP-1. The method in brief:
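THP-1 cells grown in RPMI-1640 with 10% heat-inactivated FCS, 37 °C, 5% CO2. Cells at 1 × 10⁶/mL pretreated 1 h with compound or 0.1% DMSO vehicle, then given 500 ng/mL LPS for 5 h. Cells were pelleted, resuspended, frozen/thawed three times, and the lysate incubated with prothrombin complex plus CaCl₂ (pH 7.3) 15 min at 37 °C. Factor Xa chromogenic substrate (0.5 mM) with EDTA was added and A405 read.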

Sequence of Tissue factor (P13726 whole entry): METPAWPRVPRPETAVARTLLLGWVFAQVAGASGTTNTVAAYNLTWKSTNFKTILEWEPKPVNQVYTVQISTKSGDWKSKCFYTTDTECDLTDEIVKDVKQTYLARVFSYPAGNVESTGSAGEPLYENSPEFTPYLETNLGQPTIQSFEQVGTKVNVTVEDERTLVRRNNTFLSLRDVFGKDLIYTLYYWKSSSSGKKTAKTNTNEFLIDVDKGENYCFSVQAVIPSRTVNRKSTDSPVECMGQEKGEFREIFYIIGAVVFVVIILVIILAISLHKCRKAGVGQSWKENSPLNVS

For the molecule `COc1cc2c(cc1O)[C@@H]1Cc3ccc(O)c(OC)c3CN1CC2` [STEPHOLIDINE], the IC50 worked out at 105 nM.

Usually IC50 stands for the concentration that inhibits the measured activity by half.
